Assay results collected from several papers.
Lines come from different studies, so protocols differ.
CDK15: Cyclin-dependent kinase 15 (CDK15, Homo sapiens, UniProt Q96Q40)
WNK1: Serine/threonine-protein kinase WNK1 (WNK1, Homo sapiens, UniProt Q9H4A3)
MALT1: Mucosa-associated lymphoid tissue lymphoma translocation protein 1 (MALT1, Homo sapiens, UniProt Q9UDY8)

SMILES	target	observed	mode	method	concentration	measurement	value
CN(CCN1CCC(OC(=O)Nc2ccccc2-c2ccccc2)CC1)C(=O)c1ccc(CN2CCC(C(N)=O)CC2)cc1	Endothelin-1 receptor (EDNRA, Homo sapiens, UniProt P25101)	ligand displacement		radioligand	1 µM	inhibition	23%
C[C@@H](NC(=O)[C@@H](N)Cc1ccc(O)cc1)C(=O)N[C@@H](Cc1ccccc1)C(=O)NCC(=O)N[C@@H](Cc1ccc(O)cc1)C(=O)N1CCC[C@H]1C(=O)N[C@@H](CCCCN)C(=O)N[C@@H](CSC1CC(=O)N(CCCCCNC(=O)c2ccc(C3=c4cc5c(cc4Oc4cc6c(cc43)C(CS(=O)(=O)[O-])=CC(C)(C)N6C)=[N+](C)C(C)(C)C=C5CS(=O)(=O)O)c(C(=O)O)c2)C1=O)C(N)=O (stereo partly shown)	Mu-type opioid receptor (Oprm1, Mus musculus, UniProt P42866)	binding				koff	0.068 s⁻¹
COc1cc(Cl)c(C(=O)N[C@@H](CN[C@H]2CC[C@@H](N)CC2)Cc2ccc(C#N)cc2)cc1-c1ccc(CN[C@H](C)c2ccc(C)cc2)o1	Serine/threonine-protein kinase Nek3 (NEK3, Homo sapiens, UniProt P51956)	enzyme activity	inhibitor		1 µM	remaining activity	107%
O=[N+]([O-])c1cccc2[nH]c(CNc3nc(N4CCOCC4)nc4c3ncn4-c3ccsc3)nc12	CDK15	binding		competition with immobilised ligand	10 µM	binding vs control	47%
CCN(CC)CCCC[C@H](NC(=O)[C@H](CC(C)C)NC(=O)[C@H](C)NC(=O)[C@H](Cc1ccccc1)NC(=O)c1ccc(C(C)(C)C)cc1)C(=O)N[C@@H](CO)C(=O)OC	ATPase family AAA domain-containing protein 2B (ATAD2B, Homo sapiens, UniProt Q9ULI0)	thermal stability		DSF	25 µM	ΔTm	0 °C
COc1ncccc1-c1cnn2ccc(N3CCN(C(=O)OC(C)C)CC3)nc12	WNK1	binding		competition with immobilised ligand	1 µM	remaining binding	74%
Fc1cccc(-n2cnc3c(NCc4nc5c(F)c(F)ccc5[nH]4)nc(N4CCOCC4)nc32)c1	CDK15	binding		competition with immobilised ligand	10 µM	binding vs control	20%
[H]/N=C(/N)c1ccc(NCc2nc3cc(C(=O)N(CCC(=O)O)c4ccccn4)ccc3n2C)cc1	Vitamin K-dependent protein C (PROC, Homo sapiens, UniProt P04070)	enzyme activity	inhibitor		0.2 µM	inhibition	16%
Cc1nn(C)cc1-c1nc2c(N3CCN(Cc4ccc(Cl)cc4)CC3)c(Cl)cnc2[nH]1	Phosphatidylinositol 4-phosphate 3-kinase C2 domain-containing subunit beta (PIK3C2B, Homo sapiens, UniProt O00750)	binding		competition with immobilised ligand	1 µM	remaining binding	100%
CN(C)C(=O)COC(=O)Cc1ccc(OC(=O)c2ccc(NC(=N)N)cc2)cc1	MALT1	enzyme activity	inhibitor		10 µM	inhibition	48%
Nc1ncc(-c2nc(N3CCOCC3)nc(N3CCOCC3)n2)c(C(F)F)n1	WNK1	binding		competition with immobilised ligand	10 µM	remaining binding	57%
CCCCCn1nc(C(=O)N[C@H](C(N)=O)C(C)C)c2ccccc21	Cannabinoid receptor 1 (CNR1, Homo sapiens, UniProt P21554)	calcium signal	agonist	fluorescence		Emax	116%
CC(C)[C@H](NC(=O)OCc1ccccc1)C(=O)N[C@@H](CCCN=C(N)N)C(=O)N1CCC[C@H]1C(=O)N[C@@H](CCCN=C(N)N)C(=O)CF	MALT1	enzyme activity	inhibitor		10 nM	inhibition	56%
